Measured values from article PMC11796557 (RSC Advances, 2025).

Columns and labels:
Type in all cases: cell-based
A549 (lung carcinoma) = assay: MTT anticancer activity; details: Homo sapiens, A549, 48 h, read-out: IC50 A549
Procedure, shortened: (§1)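 Cells kept in DMEM with 10% FBS, 1% penicillin–streptomycin and 1% L-glutamine at 37 °C, 5% CO₂. They were seeded at 10 000 per well and attached for 24 h, then exposed to varying concentrations (from a 10 mM DMSO stock) for 48 h. MTT (5 mg mL⁻¹) was added for 4 h, formazan dissolved in DMSO, and A570 read. IC50 was calculated. DMSO served as vehicle control and cisplatin or doxorubicin as positive control. Values are mean ± SD of three independent experiments (n = 9).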

PC3 (prostate carcinoma) = assay: MTT anticancer activity; details: Homo sapiens, 48 h, read-out: IC50 PC3
Procedure, shortened: as §1

MCF-7 (breast carcinoma) = assay: MTT anticancer activity; details: Homo sapiens, MCF7, 48 h, read-out: IC50 MCF-7
Procedure, shortened: as §1

normal fibroblasts = assay: MTT cytotoxicity assay, normal fibroblasts; details: Fibroblast, 48 h, read-out: IC50 Fibroblasts
Procedure, shortened: as §1

HCT116 (colon carcinoma) = assay: MTT anticancer activity; details: Homo sapiens, HCT-116, 48 h, read-out: IC50 HCT116
Procedure, shortened: as §1

SMILES	IC50 (A549 (lung carcinoma))	IC50 (PC3 (prostate carcinoma))	IC50 (MCF-7 (breast carcinoma))	IC50 (normal fibroblasts)	IC50 (HCT116 (colon carcinoma))
O=C1CCCc2c1c(O)cc(=O)n2-c1ccccc1 [Compound 3a, 4-Hydroxy-1-phenyl-7,8-dihydroquinoline-2,5(1H,6H)-dione]	189 µM	151 µM	189 µM	> 500 µM	148 µM
CC1(C)CC(=O)c2c(O)cc(=O)n(-c3ccc(F)cc3)c2C1 [Compound 3h, 1-(4-Fluorophenyl)-4-hydroxy-7,7-dimethyl-7,8-dihydroquinoline-2,5(1H,6H)-dione]	87.9 µM	29.3 µM	32.4 µM	> 500 µM	28.9 µM
O=C1CCCc2c1c(O)cc(=O)n2-c1ccc(F)cc1 [Compound 3d, 1-(4-Fluorophenyl)-4-hydroxy-7,8-dihydroquinoline-2,5(1H,6H)-dione]	98.5 µM	65.9 µM	34.2 µM	> 500 µM	46.5 µM
CC1(C)CC(=O)c2c(O)cc(=O)n(-c3ccccc3)c2C1 [Compound 3f, 4-Hydroxy-7,7-dimethyl-1-phenyl-7,8-dihydroquinoline-2,5(1H,6H)-dione]	127 µM	95.5 µM	70.6 µM	> 500 µM	118 µM
COc1ccc(-n2c3c(c(O)cc2=O)C(=O)CC(C)(C)C3)cc1 [Compound 3i, 4-Hydroxy-1-(4-methoxyphenyl)-7,7-dimethyl-7,8-dihydroquinoline-2,5(1H,6H)-dione]	73 µM	34.1 µM	50.1 µM	> 500 µM	33.4 µM
Cc1ccc(-n2c3c(c(O)cc2=O)C(=O)CCC3)cc1 [Compound 3b, 4-Hydroxy-1-(p-tolyl)-7,8-dihydroquinoline-2,5(1H,6H)-dione]	159 µM	239 µM	213 µM	> 500 µM	162 µM
O=C1CCCc2c1c(O)cc(=O)n2-c1ccc(Cl)cc1 [Compound 3c, 1-(4-Chlorophenyl)-4-hydroxy-7,8-dihydroquinoline-2,5(1H,6H)-dione]	257 µM	251 µM	261 µM	> 500 µM	139 µM
COc1cccc2c1C(=O)c1c(O)c3c(c(O)c1C2=O)C[C@@](O)(C(=O)CO)C[C@@H]3O[C@H]1C[C@H](N)[C@H](O)[C@H](C)O1 [Doxorubicin, reference compound]			2.3 µM		5.8 µM
COc1ccccc1-n1c2c(c(O)cc1=O)C(=O)CCC2 [Compound 3e, 4-Hydroxy-1-(2-methoxyphenyl)-7,8-dihydroquinoline-2,5(1H,6H)-dione]	67 µM	45 µM	62.6 µM	> 500 µM	29.5 µM
COc1ccccc1-n1c2c(c(O)cc1=O)C(=O)CC(C)(C)C2 [Compound 3j, 4-Hydroxy-1-(2-methoxyphenyl)-7,7-dimethyl-7,8-dihydroquinoline-2,5(1H,6H)-dione]	78.8 µM	43.6 µM	81.4 µM	> 500 µM	38.2 µM
CC1(C)CC(=O)c2c(O)cc(=O)n(Cc3ccccc3)c2C1 [Compound 3g, 1-Benzyl-4-hydroxy-7,7-dimethyl-7,8-dihydroquinoline-2,5(1H,6H)-dione]	32.4 µM	29.1 µM	26.9 µM	> 500 µM	18.4 µM
